# hERG protect: hERG rescue from dofetilide block, primary screen, cell-based, CHO-hERG, FluxOR thallium flux, dofetilide IC70; Voltage-gated inwardly rectifying potassium channel KCNH2 (Homo sapiens), Q12809; AID 1511, 2009; actives 0.51% (n = 310,000); dofetilide IC70 present; activation (rescue from dofetilide block), less the hit threshold, % at 10 µM;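 active = activation above the mean of controls blocked by dofetilide plus 5 SD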;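 also: thallium influx through hERG after potassium depolarization seen as dye fluorescence rise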
# KCNK9 block: KCNK9 potassium channel inhibitors, primary screen, HEK293 cells, thallium flux. actives 1.2% (n = 310,000). Potassium channel subfamily K member 9 (Homo sapiens), Q9NPC2. FluxOR thallium flux fluorescence; stronger effect = lower value. AID 488922, 2010. B-score at 10 µM;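 active = ratio B-score over 3 SD below the library mean, with starting fluorescence within 5 SD of its mean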;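 also: negative B-score means less thallium flux so channel inhibition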
# KCNK3 inh: human KCNK3 channel inhibitors, primary screen, CHO cells, FluxOR thallium flux, B-score. FluxOR fluorescence; stronger effect = lower value. B-score at 10 µM. actives 0.84% (n = 340,000). AID 602410, 2012;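 active = B-score under library mean minus 4 SD, starting fluorescence ratio at most library mean plus 5 SD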;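 also: more negative B-score means stronger inhibition of thallium flux through KCNK3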
# KCNQ1 act: potentiators or activators of KCNQ1 channel, primary screen, cell-based, thallium flux, high-throughput; Potassium voltage-gated channel subfamily KQT member 1 (Homo sapiens), P51787; CHO-K1 KCNQ1, thallium flux FluxOR fluorescence; stronger effect = higher value; B-score at 10 µM; actives 0.35% (n = 310,000);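 active = fluorescence ratio B-score, a plate-corrected score, at least three library SD, with initial intensity B-score within 5 SD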
#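 Assay system: CHO-K1 cells stably expressing KCNQ1; Medium: assay buffer with matched DMSO; Also added: K+/Tl+ depolarizing stimulus; Dosing: single dose; Timing: dye 90 min, compound 20 min, room temperature; Measured by: kinetic FluxOR thallium fluorescence, 10-s 1-Hz baseline, 110-s post-stimulus read; Read-out: peak-minus-minimum fluorescence over initial fluorescence, negative-control normalized, B-scored.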
# Kir21 inh: inhibitors of mouse Kir2.1 inward-rectifier potassium channel; HEK293-Kir2.1, FluxOR thallium flux fluorescence; stronger effect = lower value; B-score at 10 µM; actives 0.85% (n = 310,000);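 active = fluorescence ratio B-score at or below minus 3 SD of library scores, with starting-brightness B-score within 2 SD, cut at about -4.2 in these data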;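 also: channel flux triggered by added potassium and thallium sulfate stimulus; B-score of peak minus minimum fluorescence over baseline after thallium stimulus; more negative B-score means stronger Kir2.1 block with less thallium influx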
# Target sequence (P35561 whole entry, looked up): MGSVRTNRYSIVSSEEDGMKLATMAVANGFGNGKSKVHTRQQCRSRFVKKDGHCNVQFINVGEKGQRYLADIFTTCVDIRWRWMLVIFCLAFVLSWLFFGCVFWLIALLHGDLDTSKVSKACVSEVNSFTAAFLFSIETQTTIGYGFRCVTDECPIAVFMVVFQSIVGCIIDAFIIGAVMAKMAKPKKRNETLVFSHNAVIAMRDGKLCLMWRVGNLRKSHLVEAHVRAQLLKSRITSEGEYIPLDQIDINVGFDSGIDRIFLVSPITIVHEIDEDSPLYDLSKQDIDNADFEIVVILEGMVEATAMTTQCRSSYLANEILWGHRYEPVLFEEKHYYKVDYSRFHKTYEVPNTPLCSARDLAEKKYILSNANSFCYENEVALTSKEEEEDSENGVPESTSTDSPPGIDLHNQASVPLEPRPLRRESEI
# KCNQ1 inh: inhibitors of human KCNQ1 channel, primary screen, cell-based, thallium flux, high-throughput | Potassium voltage-gated channel subfamily KQT member 1 (Homo sapiens), P51787 | CHO-K1 KCNQ1, FluxOR thallium flux fluorescence; stronger effect = higher value | B-score at 10 µM | actives 1.3% (n = 310,000) | AID 2642, 2010;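 active = compounds whose thallium flux B-score, printed positive for inhibition, exceeds three library SD while starting fluorescence stays within three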;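 also: channel opened by potassium depolarization with thallium stimulus after 20 min compound exposure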
# * hit, by the source's call; i = inactive; / = no result shown. Sampled rows, rich in hits. Any-hit rate of the full collection: about 3.8%.
SMILES,hERG protect,KCNK9 block,KCNK3 inh,KCNQ1 act,Kir21 inh,KCNQ1 inh
CSCCC(NC(=O)c1cccc(S(=O)(=O)N2CCN(C(C)=O)CC2)c1)c1nc2ccccc2[nH]1 (stereo unspecified),/,/,i,/,/,/
O=[N+]([O-])c1ccc(S(=O)(=O)NCC2CC3CCC2C3)cc1 (stereo unspecified),-3,i,i,i,-0.44,7*
Cc1cc(C(=O)N2CCCC(N3CCN(c4cccc(Cl)c4)CC3)C2)n(C)n1 (stereo unspecified),-2,i,i,i,0.68,i
COc1ccc(Nc2c3c(nc4ccccc24)CCC3)cc1,-11,i,i,i,-12*,i
Cc1ccccc1N=C(N)Nc1ccccc1C,/,/,i,/,/,/
O=C(NCCN1CCN(Cc2ccccc2)CC1)Nc1cc(Cl)cc(Cl)c1,-24,i,i,i,-0.7,6*
CCOc1ccc(S(=O)(=O)N2CCCC(C(=O)NCCN3CCOCC3)C2)cc1Cl (stereo unspecified),-7,i,i,9*,0.68,i
Cc1nc(SCc2cccc(F)c2)c2oc3ccccc3c2n1,5.0*,i,i,i,0.21,i
O=S(=O)(NCc1ccc(Cl)cc1)c1cccc2cccnc12,-10,i,i,i,-4.5*,i
CCc1c(-c2n[nH]c(=S)n2Cc2ccccc2)csc1C,-7,i,i,i,-9.3*,i
COc1cccc(CN(C)C(=O)c2ccc(OCC(=O)Nc3cccc(C(F)(F)F)c3)c(OC)c2)c1,-20,i,i,i,-0.03,9*
O=C(c1ccc2c(c1)OCO2)C1CCCN(Cc2cc(F)ccc2-n2cccn2)C1 (stereo unspecified),-16,i,i,i,0.84,i
O=C1/C(=C/c2cccc(F)c2)Oc2cc(O)ccc21,-8,i,i,i,-5.2,14*
CCS(=O)(=O)C1=NN2C(=N)/C(=C\c3ccc(OC(=O)c4ccco4)c(Br)c3)C(=O)N=C2S1,-29,i,/,i,-6.1*,i
O=C(CN1C(=O)CSCC1=O)Nc1ccc2c(c1)OCO2,4.7*,i,i,i,-0.46,i
Cc1ccc(C)n1-c1sc2c(c1C#N)CCC(C)C2 (stereo unspecified),-5,-7.4*,i,i,0.95,i
CSCCC(NC(=O)c1ccc([N+](=O)[O-])cc1Cl)C(=O)OCC(=O)C12CC3CC(CC(C3)C1)C2 (stereo unspecified),39*,i,i,i,1.6,i
CC(C)Oc1ccc(Nc2ncnc3ccccc23)cc1,-9,i,i,i,-1.4,i
C=CCN(CC=C)C(=S)NC(=O)c1ccc(OC)c(Br)c1,33*,i,i,32*,0.51,i
COc1ccc(C[C@H]2CN3C(=NC[C@@H]3Cc3ccccc3)N2CCNC(=O)c2ccc(C)c(Br)c2)cc1,-23,i,i,i,-4.2*,9*
O=C(Nc1cccc(C(=O)O)c1)/C(=C\c1ccco1)NC(=O)c1ccccc1,-3,i,i,i,0.62,i
CCOC(=O)C1=C(c2ccccc2)NC(=O)NC1c1ccc(OC)c(OC)c1 (stereo unspecified),5.7*,i,i,i,0.1,i
COc1cccc(C(=O)Nc2ccc(C(=O)O)cc2)c1,-13,i,i,i,-1.4,i
Cc1ccc2nc(-c3ccncc3)cc(-c3ccccc3)c2c1,-11,i,i,i,0.43,i
CCN(CC)C(=O)[C@H]1CC(CC(=O)NCC23CC4CC(CC(C4)C2)C3)C(=O)N2CCc3c([nH]c4ccc(OC)cc34)[C@]12C (stereo partly specified),/,/,i,/,/,/
SMILES,hERG protect,KCNK9 block,KCNK3 inh,KCNQ1 act,Kir21 inh,KCNQ1 inh
COc1ccc(/C=C/c2ccccc2)cc1[C@H]1[C@H]2C=CC[C@@H](C)[C@@H]2C(=O)N1Cc1ccccc1,-16,i,i,i,0.36,i
CC(C)(C)n1nnnc1C(c1cccs1)N(Cc1cccnc1)Cc1ccco1 (stereo unspecified),-9,-7.2*,i,i,-1,i
CC(C)(C)c1ccc(OCCC(=O)OCC(=O)NC2CCCCC2)cc1,-9,i,i,i,-1,i
CNc1c(NS(=O)(=O)c2ccc(Cl)cc2)c(=O)oc2ccccc12,-11,i,i,i,0.16,i
CC1CCc2sc(-c3n[nH]c(=S)o3)cc2C1 (stereo unspecified),7.4*,i,i,i,-2.1,i
COc1ccc(CCNC(=O)C(=O)NCC2OCCN2S(=O)(=O)c2cccs2)cc1 (stereo unspecified),-7,i,i,i,-0.05,i
O=C(NCCC1CC1(Cl)Cl)c1ccc([N+](=O)[O-])cc1 (stereo unspecified),-7,i,i,i,0.05,i
CC(Oc1ccc(Cl)cc1Cl)C(=O)Nc1cccnc1 (stereo unspecified),6.5*,i,i,i,-1.6,i
CCc1ccc2nc(N=C(N)N)nc(C)c2c1,-10,i,i,i,-6.1*,i
COc1ccc(OC)c(-c2csc(NC(=O)c3ccccc3F)n2)c1,-5,i,i,i,-0.54,i
O=C(NC(=S)Nc1nc2c(s1)CCCC2)c1ccccc1,-4,i,i,i,0.73,i
CCc1ccc(S(=O)(=O)NC(=S)NC2CCCCC2)cc1,21*,i,i,23*,0.29,i
CC(C)(C)NCc1cc(Br)ccc1OCc1cccs1,-5,i,i,i,-4.8*,i
O=C(CS(=O)(=O)c1ccc(Br)cc1)N1CCOCC1,-6,i,i,i,0.05,i
CCC(C)NC(=O)c1ccccc1NC(=O)/C(=C/c1ccc(OC)cc1)c1ccccc1 (stereo unspecified),-14,i,i,i,-0.01,7*
O=C(/C=C/c1cc(Br)ccc1O)c1ccco1,-23,i,-9.8*,i,-5.9*,i
Cc1ccc(NC(=O)CCSc2nnc(Cc3ccccc3)o2)cc1,3,i,i,i,-0.04,i
Cc1ccc(C(=O)Nc2ncc([N+](=O)[O-])s2)cc1,-2,i,i,i,0.97,6*
COc1ccc(C(=O)COC(=O)C(CC(C)C)N2C(=O)c3ccccc3C2=O)cc1 (stereo unspecified),-13,i,i,i,-2,i
CSc1nc2c(c(=O)[nH]1)C(c1ccccc1Cl)CC(=O)N2 (stereo unspecified),9.7*,i,i,i,2.3,i
CCc1ccc(-c2cc(C)no2)cc1S(=O)(=O)N1CCN(c2ccc(C(C)=O)cc2)CC1,-18,i,i,i,-0.18,i

# Screens from PubChem BioAssay.
